Tests used:
[1] = Clearance in rat at 100 mg/kg, iv administered as 0.5 hrs infusion by HPLC-MS method; assay type: ADME, organism-based; conditions: in vivo
[2] = biological target: T1, Class A carbapenemase (Enterobacter cloacae) (UniProt A7WP95); assay: Inhibition of Enterobacter cloacae ECL1061 KPC-3 assessed as cefepime MIC at 4 ug/ml by broth microdilution method
T1 sequence (whole entry): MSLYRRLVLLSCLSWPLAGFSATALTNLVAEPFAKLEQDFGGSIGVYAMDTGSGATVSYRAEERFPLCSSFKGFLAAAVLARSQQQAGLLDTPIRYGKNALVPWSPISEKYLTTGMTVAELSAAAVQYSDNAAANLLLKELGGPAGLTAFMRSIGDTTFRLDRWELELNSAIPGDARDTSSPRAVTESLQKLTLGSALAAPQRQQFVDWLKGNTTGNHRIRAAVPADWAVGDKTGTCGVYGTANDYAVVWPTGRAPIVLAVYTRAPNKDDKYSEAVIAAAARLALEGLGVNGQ

[3] = biological target: Beta lactamase TEM-1 (Klebsiella pneumoniae) (UniProt Q7B899); assay: Inhibition of Klebsiella pneumoniae KP1004 TEM-1 assessed as meropenem MIC at 4 ug/ml by broth microdilution method
Sequence of Beta lactamase TEM-1 (Klebsiella pneumoniae) (Q7B899 as listed by the source): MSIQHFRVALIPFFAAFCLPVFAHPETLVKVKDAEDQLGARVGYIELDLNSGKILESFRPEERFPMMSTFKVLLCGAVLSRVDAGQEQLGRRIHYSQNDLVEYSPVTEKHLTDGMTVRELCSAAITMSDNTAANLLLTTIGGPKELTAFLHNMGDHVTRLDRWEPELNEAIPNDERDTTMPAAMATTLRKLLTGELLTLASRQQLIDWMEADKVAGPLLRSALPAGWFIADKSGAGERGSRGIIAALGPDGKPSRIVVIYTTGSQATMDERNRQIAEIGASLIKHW
Method in brief: (§1)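 CLSI broth microdilution (M07-A9, 2012) MIC of the carbapenem against clinical serine carbapenemase-producing strain, tested alone and with the inhibitor held at a fixed 4 μg/mL.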

Klebsiella oxytoca [4] = assay: Inhibition of Klebsiella oxytoca KX1017 SHV-30 assessed as imipenem MIC at 4 ug/ml by broth microdilution method
[5] = Clearance in rat at 1000 mg/kg, iv administered as 0.5 hrs infusion by HPLC-MS method; assay type: ADME, organism-based; conditions: in vivo
Homo sapiens = assay: Clearance in human at 1 g administered as 3 hrs of infusion; assay type: ADME, organism-based; conditions: in vivo, iv
Klebsiella pneumoniae [6] = assay: Inhibition of Klebsiella pneumoniae KP1084 SHV-11 assessed as imipenem MIC at 4 ug/ml by broth microdilution method
Enterobacter cloacae = assay: Inhibition of Enterobacter cloacae ECL1058 SHV-11 assessed as meropenem MIC at 4 ug/ml by broth microdilution method
[7] = Inhibition of Escherichia coli recombinant TEM-10 assessed as substrate nitrocefin degradation preincubated for 10 mins followed by substrate addition measured every 10 secs for 10 mins by spectrophotometric analysis
Method in brief: (§2)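 β-Lactamases purified from overexpressing recombinant E. coli. Enzyme preincubated with inhibitor at varying concentrations for 10 min at room temperature in 50 mM Na phosphate pH 7.0, 0.1 mg/mL BSA. Then 50 μM nitrocefin (final) added and cleavage read at 490 nm every 10 s for 10 min. Ki derived by the Waley method.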

Klebsiella pneumoniae [8] = assay: In vivo inhibition of KPC in Klebsiella pneumoniae KP1074 in Swiss webster neutropenic mouse lung infection model assessed as meropenem deltalog10CFU in lung at 50 mg/kg, ip administered every 2 hrs starting at 2 hrs postinfection measured after 24 hrs; assay type: functional
Klebsiella oxytoca [9] = assay: Inhibition of Klebsiella oxytoca KX1017 OXA-2 assessed as ertapenem MIC at 4 ug/ml by broth microdilution method
Klebsiella oxytoca [10] = assay: Inhibition of Klebsiella oxytoca KX1017 SHV-30 assessed as biapenem MIC at 4 ug/ml by broth microdilution method
Klebsiella pneumoniae [11] = assay: Inhibition of Klebsiella pneumoniae KP1009 CTX-M-15 assessed as cefepime MIC at 4 ug/ml by broth microdilution method
Klebsiella pneumoniae [12] = assay: Inhibition of Klebsiella pneumoniae KP1088 SHV-11 assessed as imipenem MIC at 4 ug/ml by broth microdilution method
Method in brief: (§3)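 CLSI broth microdilution (M07-A9, 2012) against the clinical K. pneumoniae isolate. Carbapenem MICs were read alone and with 9f held at a fixed 4 μg/mL.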

[13] = biological target: Beta-lactamase (Klebsiella pneumoniae) (UniProt Q93LQ9); assay: Inhibition of Klebsiella pneumoniae KP1084 KPC-3 assessed as imipenem MIC at 4 ug/ml by broth microdilution method
Sequence of Beta-lactamase (Klebsiella pneumoniae) (Q93LQ9 as listed by the source): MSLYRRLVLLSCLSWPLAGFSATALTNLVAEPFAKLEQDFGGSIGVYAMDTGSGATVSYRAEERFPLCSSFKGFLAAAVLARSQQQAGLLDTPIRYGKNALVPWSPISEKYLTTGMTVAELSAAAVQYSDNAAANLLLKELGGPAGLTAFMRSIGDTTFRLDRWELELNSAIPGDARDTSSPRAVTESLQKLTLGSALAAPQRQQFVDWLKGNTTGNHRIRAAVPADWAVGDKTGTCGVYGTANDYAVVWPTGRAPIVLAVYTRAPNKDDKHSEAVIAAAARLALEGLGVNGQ

Klebsiella pneumoniae [14] = assay: Inhibition of Klebsiella pneumoniae KP1082 KPC-2 assessed as ertapenem MIC at 4 ug/ml by broth microdilution method; method in brief: as §1
[15] = Volume of distribution in rat at 1000 mg/kg, iv administered as 0.5 hrs infusion by HPLC-MS method; assay type: ADME, organism-based; conditions: in vivo
Escherichia coli = assay: Inhibition of Escherichia coli EC1008 CTX-M-3 assessed as cefepime MIC at 4 ug/ml by broth microdilution method
Method in brief: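 CLSI broth microdilution (M07-A9) against clinical strains expressing serine β-lactamases.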

[16] = biological target: Beta-lactamase (Klebsiella pneumoniae) (UniProt Q93LQ9); assay: Inhibition of Klebsiella pneumoniae KP1084 KPC-3 assessed as ertapenem MIC at 4 ug/ml by broth microdilution method; method in brief: as §1
Klebsiella pneumoniae [17] = assay: Inhibition of Klebsiella pneumoniae KP1004 KPC-2 assessed as biapenem MIC at 4 ug/ml by broth microdilution method; method in brief: as §1
[18] = Inhibition of Escherichia coli recombinant SHV-12 assessed as substrate nitrocefin degradation preincubated for 10 mins followed by substrate addition measured every 10 secs for 10 mins by spectrophotometric analysis; method in brief: as §2
Trypsin = Trypsin (Homo sapiens, UniProt P07477+P07478+P35030); assay: Inhibition of trypsin (unknown origin) using N-Bz-R-AMC as substrate preincubated for 10 mins followed by substrate addition measured for 30 mins by spectrophotometric analysis; assay type: protein assay
Method in brief: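 Trypsin in 50 mM Tris-HCl, pH 8.0, 10 mM CaCl2, 100 mM NaCl. Preincubated 10 min at 37 °C with varied inhibitor. N-Bz-R-AMC (listed at 200 μM) was then added and fluorescence read for 30 min. Rates were vs untreated control; IC50 is the concentration giving 50% inhibition.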

Klebsiella oxytoca [19] = assay: Inhibition of Klebsiella oxytoca KX1019 OXA-2 assessed as biapenem MIC at 4 ug/ml by broth microdilution method
Klebsiella oxytoca [20] = assay: Inhibition of Klebsiella oxytoca KX1017 OXA-2 assessed as biapenem MIC at 4 ug/ml by broth microdilution method
[21] = biological target: Carbapenem-hydrolyzing beta-lactamase KPC (Klebsiella oxytoca) (UniProt Q848S6); assay: Inhibition of Klebsiella oxytoca KX1017 KPC-2 assessed as ertapenem MIC at 4 ug/ml by broth microdilution method
Sequence of Carbapenem-hydrolyzing beta-lactamase KPC (Klebsiella oxytoca) (Q848S6 whole entry, the tested form may be a part): as the sequence (Q93LQ9 as listed by the source) above

[22] = AUC (0 to infinity) in rat at 300 mg/kg, iv administered as 0.5 hrs infusion by HPLC-MS method; assay type: ADME, organism-based; set-up: dose 300 mg/kg, time infinity, route intravenous; conditions: in vivo
Klebsiella pneumoniae [23] = assay: Inhibition of Klebsiella pneumoniae KP1087 KPC-2 assessed as imipenem MIC at 4 ug/ml by broth microdilution method
Method in brief: (§4)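 CLSI broth microdilution (M07-A9) against clinical K. pneumoniae strain KP1087 (KPC-2, CTX-M-15, SHV-11, TEM-1); carbapenem MIC (μg/mL) read with the inhibitor held at a fixed 4 μg/mL, alongside carbapenem alone.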

Klebsiella pneumoniae [24] = assay: Inhibition of Klebsiella pneumoniae KP1088 SHV-11 assessed as biapenem MIC at 4 ug/ml by broth microdilution method; method in brief: as §3
Klebsiella pneumoniae [25] = assay: Inhibition of Klebsiella pneumoniae KP1087 SHV-11 assessed as imipenem MIC at 4 ug/ml by broth microdilution method; method in brief: as §4
[26] = Volume of distribution in rat at 100 mg/kg, iv administered as 0.5 hrs infusion by HPLC-MS method; assay type: ADME, organism-based; conditions: in vivo

O=C(O)C[C@@H]1CC[C@H](NC(=O)Cc2cccs2)B(O)O1 [VABORBACTAM]
clearance [1]: 26.7 mL/min/kg
MIC [2]: 2 µg/mL
MIC [3]: < 0.06 µg/mL
MIC (Klebsiella oxytoca [4]): 0.13 µg/mL
clearance [5]: 16.2 mL/min/kg
clearance (Homo sapiens): 12.8 L/h
MIC (Klebsiella pneumoniae [6]): 0.25 µg/mL
MIC (Enterobacter cloacae): < 0.06 µg/mL
Ki [7]: 0.11 µM
deltalog10CFU (Klebsiella pneumoniae [8]): -2.03
MIC (Klebsiella oxytoca [9]): 0.25 µg/mL
MIC (Klebsiella oxytoca [10]): < 0.06 µg/mL
MIC (Klebsiella pneumoniae [11]): 2 µg/mL
MIC (Klebsiella pneumoniae [12]): ≤ 0.06 µg/mL
MIC [13]: 0.25 µg/mL
MIC (Klebsiella pneumoniae [14]): ≤ 0.06 µg/mL
Vd [15]: 0.55 L/kg
MIC (Escherichia coli): 4 µg/mL
MIC [16]: 4 µg/mL
MIC (Klebsiella pneumoniae [17]): ≤ 0.06 µg/mL
Ki [18]: 0.029 µM
IC50 (Trypsin): > 1000 µM
MIC (Klebsiella oxytoca [19]): 0.25 µg/mL
MIC (Klebsiella oxytoca [20]): < 0.06 µg/mL
MIC [21]: 0.25 µg/mL
AUC(0-inf) [22]: 239 µg·h/mL
MIC (Klebsiella pneumoniae [23]): 0.25 µg/mL
MIC (Klebsiella pneumoniae [24]): ≤ 0.06 µg/mL
MIC (Klebsiella pneumoniae [25]): 0.25 µg/mL
Vd [26]: 0.97 L/kg

Reference: ChEMBL document CHEMBL3576866, “Discovery of a Cyclic Boronic Acid β-Lactamase Inhibitor (RPX7009) with Utility vs Class A Serine Carbapenemases” (J Med Chem, 2015)
